The MIC is the smallest concentration in the dilution series that meets the test's criterion for growth inhibition. Usually IC50 stands for the concentration needed to halve the response being measured.

Structures are written as SMILES. Converted amounts (≈) assume the structure as drawn. The source made the active and inactive calls.

The values that follow come from ChEMBL document CHEMBL1240463, “Synthesis and biological evaluation of (+)-labdadienedial, derivatives and precursors from (+)-sclareolide” (Eur J Med Chem, 2010).

Test [1] has as its system Trichophyton mentagrophytes. As to the kind of experiment: Antifungal activity against Trichophyton mentagrophytes ATCC 24198 after 6 days by CLSI M38-A assay. Conditions: ATCC 24198, 6 days.
Test [2] deals with Candida parapsilosis. Nature of the test: Antifungal activity against Candida parapsilosis ATCC 22019 at 100 ug/mL after 24 hrs by AFSTEUCAST assay. It is filed as functional, organism-based.
Test [3] relates to HeLa. As to the kind of experiment: Cytotoxicity against human HeLa cells after 48 hrs by MTT assay. Format: functional, cell-based. The procedure, abridged: (§1)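 MTT colorimetric assay. HeLa (ATCC CCL-2) and Vero (ATCC CCL-81) cells were grown in MEM with 10% FBS at 37 °C, 5% CO2, then seeded at 1.5×10^4 (HeLa) or 1.25×10^4 (Vero) cells/well. Compound dilutions were added after 24 h and incubated 48 h more. Cell controls had 0.05% DMSO; vincristine was the reference. IC50 came from linear-regression dose-effect curves, mean ± S.E.M. of at least four dilutions in quadruplicate.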
Background: Tetrazolium dyes change colour on reduction, which living cells bring about.

Test [4] relates to Candida tropicalis. Nature of the test: Antifungal activity against Candida tropicalis CECT 11901 at 100 ug/mL after 24 hrs by AFSTEUCAST assay. Format: functional, organism-based.
Test [5] deals with Aspergillus fumigatus. Nature of the test: Antifungal activity against Aspergillus fumigatus ATCC 204305 after 48 hrs by CLSI M38-A assay. The settings on record: ATCC 204305, 48 h.
Test [6] concerns Fusarium oxysporum. As to the kind of experiment: Antifungal activity against Fusarium oxysporum ATCC 48112 after 48 hrs by CLSI M38-A assay. The settings on record: ATCC 48112, 48 h.
The test system of test [7] is Vero. As to the kind of experiment: Cytotoxicity against african green monkey Vero cells after 48 hrs by MTT assay. Conditions: Chlorocebus sabaeus. It is filed as cell-based. The procedure, abridged: as §1
Test [8] relates to Vero. As to the kind of experiment: Selectivity index, ratio of IC50 for green monkey Vero cells over IC50 for human HeLa cells. It is filed as functional. The procedure, abridged:
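Selectivity index is the Vero IC50 divided by the HeLa IC50. Both IC50s come from the 48 h MTT assay, each from linear-regression dose-effect curves.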

Test [9] has as its system Candida albicans. Nature of the test: Antifungal activity against Candida albicans ATCC 10231 at 100 ug/mL after 24 hrs by AFSTEUCAST assay. It is filed as functional, organism-based.
The subject of test [10] is Trichophyton rubrum. As to the kind of experiment: Antifungal activity against Trichophyton rubrum ATCC 28188 after 6 days by CLSI M38-A assay. The settings on record: ATCC 28188, 6 days.
In test [11] the test system is Pichia kudriavzevii. Nature of the test: Antifungal activity against Candida krusei ATCC 6258 at 100 ug/mL after 24 hrs by AFSTEUCAST assay. Format: functional, organism-based.
In test [12] the test system is B16. As to the kind of experiment: Cytotoxicity against mouse B16 cells. Format: functional, cell-based.
In test [13] the test system is Human alphaherpesvirus 1. As to the kind of experiment: Antiviral activity against HSV1 infected in Vero cells assessed reduction factor at 12.5 ug/ml after 36 hrs by end-point titration technique relative to control. It is filed as functional. The gist of the method: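 HSV-1 (CDC) end-point titration on Vero cells. Two-fold compound dilutions were mixed with one infection dose of virus (TCID50/0.1 mL) for 0.5 h at 37 °C. The mixture was added to confluent monolayers and incubated 36 h at 37 °C, 5% CO2. Reduction factor is the virus titer without compound divided by the titer with compound.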

In test [14] the test system is Candida parapsilosis. Nature of the test: Antifungal activity against Candida parapsilosis ATCC 22019 at 6.25 ug/mL after 24 hrs by AFSTEUCAST assay. Format: functional, organism-based.
For test [15], the system named is Pichia kudriavzevii. Nature of the test: Antifungal activity against Candida krusei ATCC 6258 at 6.25 ug/mL after 24 hrs by AFSTEUCAST assay. Format: functional, organism-based.
Test [16] relates to Candida albicans. Nature of the test: Antifungal activity against Candida albicans ATCC 10231 at 12.5 ug/mL after 24 hrs by AFSTEUCAST assay. It is filed as functional, organism-based.
Test [17] relates to SNU1. Nature of the test: Cytotoxicity against human SNU1 cells. Format: functional, cell-based.
For test [18], the system named is KB. Nature of the test: Cytotoxicity against human KB cells. Format: functional. Conditions: read-out: ED50 (the source's name).
The test system of test [19] is P388. Nature of the test: Cytotoxicity against mouse P388 cells. Format: functional, cell-based.
The subject of test [20] is Candida tropicalis. Nature of the test: Antifungal activity against Candida tropicalis CECT 11901 at 12.5 ug/mL after 24 hrs by AFSTEUCAST assay. It is filed as functional, organism-based.
Test [21] has as its system Aspergillus flavus. As to the kind of experiment: Antifungal activity against Aspergillus flavus ATCC 204304 at 100 ug/mL after 48 hrs by CLSI M38-A assay.
The test system of test [22] is Aspergillus terreus. Nature of the test: Antifungal activity against Aspergillus terreus CDC 317 at 100 ug/mL after 48 hrs by CLSI M38-A assay.

Consider `C=C1CC[C@H]2C(C)(C)CCC[C@]2(C)[C@H]1CC(=O)N(C)OC`, for which the MIC in test [1] is 19.8 µg/mL (≈ 67.5 µM); in test [5], greater than 100 µg/mL; in test [6], greater than 100 µg/mL; in test [10], 50 µg/mL (≈ 170 µM). For the same compound, the result in [2], in test [4], in test [9] and in test [11] was inactive. In addition, the values for the concentration for half-maximal inhibition (IC50) in [3] and in [7] were 11.7 µg/mL (≈ 39.9 µM) and 31.5 µg/mL (≈ 107 µM), respectively. For the same compound, the “Selectivity Index” value in [8] is given as 2.69.
Regarding `CC[C@]1(O)C[C@H]2CN(CCc3c([nH]c4ccccc34)[C@@](C(=O)OC)(c3cc4c(cc3OC)N(C=O)[C@H]3[C@@](O)(C(=O)OC)[C@H](OC(C)=O)[C@]5(CC)C=CCN6CC[C@]43[C@@H]65)C2)C1` [VINCRISTINE], the IC50 in test [3] came out at 0.05 µg/mL (≈ 0.0606 µM); in test [7] it was 1.1 µg/mL (≈ 1.33 µM). Besides, the Selectivity Index in test [8] turned out to be 22.
On to `C=C1CC[C@H]2C(C)(C)CCC[C@]2(C)[C@H]1C/C=C(/CC(=O)OC)C(=O)OC`, for which the minimum inhibitory concentration (MIC) in test [1], in test [5], in test [6] and in test [10] was greater than 100 µg/mL each time. For the same compound, the result in [2], in test [4], in test [9] and in test [11] was inactive. Also, the concentration for half-maximal inhibition (IC50) was 14.5 µg/mL (≈ 40 µM) in test [3] and 33.7 µg/mL (≈ 93 µM) in test [7]. Besides, the “Selectivity Index” value in test [8] is 2.32.
For the compound `C=C1CC[C@H]2C(C)(C)CCC[C@]2(C)[C@H]1C/C=C(\C=O)CC=O` (mixture of isomers) [LABDADIENEDIAL], the minimal inhibitory concentration (MIC) in test [1] was 1.24 µg/mL; in test [5], 79.4 µg/mL; in test [6] it was 19.8 µg/mL; in test [10] it was 0.62 µg/mL. The IC50 in [12] worked out at 41.2 µg/mL; in test [17], 12 µg/mL; in test [3], 19.5 µg/mL; in test [19] it was 4.1 µg/mL; in test [7] it was 13.1 µg/mL. In test [13], this compound showed an Activity of 100. Further, the result in [14], in test [15], in test [2], in test [16], in test [4] and in test [20] was Active. Moreover, the outcome in [9] and in test [11] was Active. For the same compound, the EC50 in test [18] is 40 µg/mL. For the same compound, the outcome in test [21] and in [22] was inactive. Moreover, in test [8], the “Selectivity Index” value was determined as 0.67.
As to `C=C1CCC2C(C)(C)CCC[C@]2(C)[C@H]1CC=O` (stereo not given in full), the MIC in test [1] was 31.5 µg/mL (≈ 134 µM); in test [5], greater than 100 µg/mL; in test [6] it was greater than 100 µg/mL; in [10] it was 31.5 µg/mL (≈ 134 µM). Also, the IC50 in test [12] was 30.8 µg/mL (≈ 131 µM); in test [17] it was 3.9 µg/mL (≈ 16.6 µM); in test [3], 2.6 µg/mL (≈ 11.1 µM); in test [19], 0.16 µg/mL (≈ 0.683 µM); in test [7] it was 10.7 µg/mL (≈ 45.7 µM). Moreover, the outcome in test [2], in test [4], in test [9] and in test [11] was inactive. In test [8], the “Selectivity Index” value came to 4.11.
For `CON(C)C(=O)C[C@H]1[C@@]2(C)CCCC(C)(C)[C@@H]2CC[C@]1(C)O` [WEINREB'S AMIDE], the MIC was 39.7 µg/mL (≈ 127 µM) in test [1], 50 µg/mL (≈ 161 µM) in [5], greater than 100 µg/mL in test [6] and 50 µg/mL (≈ 161 µM) in test [10]. Besides, the result in [2], in [4], in test [21], in [9], in test [11] and in test [22] was inactive. Moreover, the results for the half-maximal inhibitory concentration (IC50) in [3] and in test [7] were 66.8 µg/mL (≈ 214 µM) and 82 µg/mL (≈ 263 µM), respectively. Besides, the “Selectivity Index” value in test [8] is reported as 1.23.
As to `C=C1CC[C@H]2C(C)(C)CCC[C@]2(C)[C@H]1C/C=C(\CO)CCO`, the MIC in [1], in [5], in test [6] and in test [10] was greater than 100 µg/mL throughout. The result in test [2], in test [4], in test [9] and in test [11] was inactive. In addition, the 50% inhibitory concentration (IC50) in test [3] is 91 µg/mL (≈ 297 µM); in [7] it was 38 µg/mL (≈ 124 µM). Further, in test [8], the “Selectivity Index” value worked out at 0.42.
`C[C@@H]1[C@H](O)[C@@H](C)/C=C/C=C/C=C/C=C/C=C/C=C/C=C/[C@H](O[C@@H]2O[C@H](C)[C@@H](O)[C@H](N)[C@@H]2O)C[C@@H]2O[C@](O)(C[C@@H](O)C[C@@H](O)[C@H](O)CC[C@@H](O)C[C@@H](O)CC(=O)O[C@H]1C)C[C@H](O)[C@H]2C(=O)O` [AMPHOTERICIN B] showed an MIC in test [5] of 2 µg/mL (≈ 2.16 µM).
For the compound `CN(C/C=C/C#CC(C)(C)C)Cc1cccc2ccccc12` [TERBINAFINE], the minimal inhibitory concentration (MIC) in [1] is 0.0312 µg/mL (≈ 0.107 µM); in [10], less than 0.078 µg/mL.
`CCC(C)n1ncn(-c2ccc(N3CCN(c4ccc(OCC5COC(Cn6cncn6)(c6ccc(Cl)cc6Cl)O5)cc4)CC3)cc2)c1=O` (stereo not given) [ITRACONAZOLE] had an MIC in [5] of 0.17 µg/mL (≈ 0.241 µM).
Turning to `C=C1CC[C@H]2C(C)(C)CCC[C@]2(C)[C@H]1C/C=C(/CC(=O)O)C(=O)O`, the MIC in test [1], in test [5], in test [6] and in [10] was greater than 100 µg/mL in each case. The outcome in [2], in test [4], in [9] and in [11] was inactive. Besides, the IC50 was 84.5 µg/mL (≈ 253 µM) in test [3] and 39 µg/mL (≈ 117 µM) in [7]. In addition, the “Selectivity Index” value in test [8] is given as 0.46.
